# What was measured:
# A375 xenografts = experiment: In vivo NIF whole-body imaging of tumor-bearing mice; design: species or system BALB/c nu/nu nude mice; conditions: A375 xenograft, 1 nM Cy5.5-A11 i.v.
# Method in brief: (§1)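 Five-week-old female nude mice carried right-shoulder subcutaneous xenografts (5×10^6 cells). At 100 mm³, 1 nM Cy5.5-labelled test peptide was given i.v. (n = 3). Whole-body NIR imaging followed at 0.5, 1, 2, 3, 4, 5, 6 and 24 h p.i. with a Cy5.5 filter set, 1 s exposure, f/stop 4 and fixed illumination, in p/s/cm²/sr. Tumour-to-muscle ratio came from ROI mean intensities; mean ± SD.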
# H460 cells = experiment: In vitro fluorescence imaging of Cy5.5-A11; type: cell-based; conditions: 6 h
# Method in brief: (§2)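 Cells (5×10^4; kept in DMEM or RPMI-1640 with 10% FBS) were plated in chamber slides and cultured 24 h. They were then exposed to 10 nM Cy5.5-labelled test peptide at 37 °C for 6 h; blocking wells also received 1 μM unlabelled peptide. After three PBS washes, cells were fixed in 4% paraformaldehyde for 20 min and DAPI-stained. Images were taken by laser confocal microscopy.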
# A375 cells = experiment: In vitro fluorescence imaging of Cy5.5-A11; type: cell-based; conditions: 6 h
# Method in brief: as §2
# MDA-MB-231 cells = experiment: In vitro fluorescence imaging of Cy5.5-A11; type: cell-based; conditions: 6 h
# Method in brief: as §2
# [1] = tested on: MDA-MB-231 tumor-bearing mice; experiment: Ex vivo biodistribution study; type: in vivo, BALB/c nu/nu nude mice; conditions: 4 h p.i.
# Method in brief: (§3)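 Five-week-old female nude mice carried subcutaneous right-shoulder xenografts (5×10^6 cells), including xenografts from stable shRNA PD-L1-knockdown lines. At 100 mm³ tumour volume, mice received 1 nM Cy5.5-labelled test peptide i.v., with or without 1 μM unlabelled peptide (n = 3). Mice were killed at 4 h p.i. Tumour, brain, heart, lung, liver, stomach, intestine, spleen, kidney and muscle were imaged ex vivo through a Cy5.5 filter set. Average fluorescence per specimen was taken by ROI; mean ± SD.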
# H460 tumor-bearing mice = experiment: Ex vivo biodistribution study; type: in vivo, BALB/c nu/nu nude mice; conditions: 4 h p.i.
# Method in brief: as §3
# A375 tumor-bearing mice = experiment: Ex vivo biodistribution study; type: in vivo, BALB/c nu/nu nude mice; conditions: 4 h p.i.
# Method in brief: as §3
# H460 xenografts = experiment: In vivo NIF whole-body imaging of tumor-bearing mice; design: species or system BALB/c nu/nu nude mice; conditions: H460 xenograft, 1 nM Cy5.5-A11 i.v.
# Method in brief: as §1
# MDA-MB-231 xenografts = experiment: as above; design: species or system BALB/c nu/nu nude mice; conditions: MDA-MB-231 xenograft, 1 nM Cy5.5-A11 i.v.
# Method in brief: as §1
# PD-L1 = conditions: various cancer cells; cited from earlier work
# [2] = 0.5-6 h p.i., ROI analysis, n = 3
substance,measurement,setting,value
Cy5.5-EYVQTVKSSKG [Cy5.5-A11],tumor-to-muscle fluorescence signal ratio,A375 xenografts; [2],High
same,tumor-specific fluorescence signal at 24 h p.i.,A375 xenografts; 24 h p.i.,distinctly visible
same,time of peak tumor-specific fluorescence signal,A375 xenografts; n = 3,2 h p.i.
same,"fluorescent signal of cells, blocking with unlabeled A11","H460 cells; H460, 10 nM Cy5.5-A11 + 1 μM unlabeled A11, 37 °C, confocal microscopy",successfully blocked
same,fluorescent signal of cells,"H460 cells; H460, 10 nM Cy5.5-A11, 37 °C, laser confocal microscopy, nonblocking",robust fluorescent signal
same,fluorescent signal in PD-L1 knockdown versus shNC control cells,"H460 cells; H460 stable PD-L1 shRNA knockdown and shNC control, 10 nM Cy5.5-A11, 37 °C, confocal microscopy",seen in shNC control cells but not PD-L1 knockdown cancer cells
same,"fluorescent signal of cells, blocking with unlabeled A11","A375 cells; A375, 10 nM Cy5.5-A11 + 1 μM unlabeled A11, 37 °C, confocal microscopy",successfully blocked
same,fluorescent signal of cells,"A375 cells; A375, 10 nM Cy5.5-A11, 37 °C, laser confocal microscopy, nonblocking",robust fluorescent signal
same,fluorescent signal in PD-L1 knockdown versus shNC control cells,"A375 cells; A375 stable PD-L1 shRNA knockdown and shNC control, 10 nM Cy5.5-A11, 37 °C, confocal microscopy",seen in shNC control cells but not PD-L1 knockdown cancer cells
same,"fluorescent signal of cells, blocking with unlabeled A11","MDA-MB-231 cells; MDA-MB-231, 10 nM Cy5.5-A11 + 1 μM unlabeled A11, 37 °C, confocal microscopy",successfully blocked
same,fluorescent signal of cells,"MDA-MB-231 cells; MDA-MB-231, 10 nM Cy5.5-A11, 37 °C, laser confocal microscopy, nonblocking",robust fluorescent signal
same,fluorescent signal in PD-L1 knockdown versus shNC control cells,"MDA-MB-231 cells; MDA-MB-231 stable PD-L1 shRNA knockdown and shNC control, 10 nM Cy5.5-A11, 37 °C, confocal microscopy",seen in shNC control cells but not PD-L1 knockdown cancer cells
same,ex vivo uptake in the xenografts with excessive unlabeled A11,"[1]; MDA-MB-231, blocking group, 1 nM Cy5.5-A11 + 1 μM unlabeled A11 i.v.",obviously reduced
same,ex vivo uptake of the probe in the xenografts,"[1]; MDA-MB-231, nonblocking group, 1 nM Cy5.5-A11 i.v., ex vivo fluorescence, ROI",significant uptake
same,ex vivo fluorescent signal in xenografts of cancer cells with PD-L1 knockdown,"[1]; PD-L1 knockdown MDA-MB-231, 1 nM Cy5.5-A11 i.v.",dramatically decreased
same,ex vivo uptake in the xenografts with excessive unlabeled A11,"H460 tumor-bearing mice; H460, blocking group, 1 nM Cy5.5-A11 + 1 μM unlabeled A11 i.v.",obviously reduced
same,ex vivo uptake of the probe in the xenografts,"H460 tumor-bearing mice; H460, nonblocking group, 1 nM Cy5.5-A11 i.v., ex vivo fluorescence, ROI",significant uptake
same,ex vivo fluorescent signal in xenografts of cancer cells with PD-L1 knockdown,"H460 tumor-bearing mice; PD-L1 knockdown H460, 1 nM Cy5.5-A11 i.v.",dramatically decreased
same,ex vivo uptake in the xenografts with excessive unlabeled A11,"A375 tumor-bearing mice; A375, blocking group, 1 nM Cy5.5-A11 + 1 μM unlabeled A11 i.v.",obviously reduced
same,ex vivo uptake of the probe in the xenografts,"A375 tumor-bearing mice; A375, nonblocking group, 1 nM Cy5.5-A11 i.v., ex vivo fluorescence, ROI",significant uptake
same,organ uptake (biodistribution),"A375 tumor-bearing mice; A375 tumor-bearing mice, three groups (nonblocking, blocking, PD-L1 KD), ex vivo fluorescence, ROI",higher in the liver and kidney than that in other organs
same,ex vivo fluorescent signal in xenografts of cancer cells with PD-L1 knockdown,"A375 tumor-bearing mice; PD-L1 knockdown A375, 1 nM Cy5.5-A11 i.v.",dramatically decreased
same,tumor-to-muscle fluorescence signal ratio,H460 xenografts; [2],High
same,tumor-specific fluorescence signal at 24 h p.i.,H460 xenografts; 24 h p.i.,distinctly visible
same,time of peak tumor-specific fluorescence signal,H460 xenografts; n = 3,2 h p.i.
same,tumor-to-muscle fluorescence signal ratio,MDA-MB-231 xenografts; [2],High
same,tumor-specific fluorescence signal at 24 h p.i.,MDA-MB-231 xenografts; 24 h p.i.,distinctly visible
same,time of peak tumor-specific fluorescence signal,MDA-MB-231 xenografts; n = 3,2 h p.i.
EYVQTVKSSKG [A11],action on PD-L1,PD-L1,binds and degrades PD-L1

# Reference: paper PMC11525735 (ACS Omega, 2024)
